The nature of data set [1]: Antagonist activity at ComD1 receptor in Streptococcus pneumoniae D39 harboring pcomX/lacZ reporter gene assessed as inhibiton of CSP1-stimulated maximum signal preincubated for 30 mins followed by 50 nM CSP1 addition by ONPG based beta-galactosidase assay. In a few lines:
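Comx-lacZ β-gal reporter inhibition in D39 (ComD1, CSP1 50 nM) or TIGR4 (ComD2, CSP2 250 nM). Peptides tested over a range of concentrations against the stimulating CSP. Miller units normalized to CSP alone. IC50 given with 95% confidence interval.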

Data set [2] in a line: Metabolic stability in aqueous ammonium carbonate solution assessed as trypsin/chymotrypsin (unknown origin)-mediated drug degradation by measuring half life at 0.05 ug/ml incubated in shaking conditions in presence of trypsin/chymotrpsin and measured for 48 hrs by RP-HPLC analysis. The conditions noted are these: human. Format: ADME.
Data set [3] is described as follows: Metabolic stability in human plasma at 0.33 mM measured for 3 hrs by RP-HPLC analysis. The conditions noted are these: 330 µM. The format is ADME, cell-free.
The test system of data set [4] is Streptococcus pneumoniae TIGR4. The experiment in a line: Agonist activity at ComD2 receptor in Streptococcus pneumoniae TIGR4 harboring pcomX/lacZ reporter gene at 10 uM incubated for 30 mins by ONPG based beta-galactosidase assay relative to native CSP2. In a few lines: (§1)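 Single-dose screen of synthetic peptide at 10 μM in wild-type reporter strains (D39 for ComD1, TIGR4 for ComD2) producing their own CSP and carrying lacZ under the comX promoter. β-gal activity in Miller units normalized to native CSP (CSP1 or CSP2, 100%); DMSO 0%. Triplicates over three separate trials.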
(In general: In a reporter assay the amount or activity of a reporter protein is the signal.)

In data set [5] the test system is Streptococcus pneumoniae D39. The experiment in a line: Agonist activity at ComD1 receptor in Streptococcus pneumoniae D39 harboring pcomX/lacZ reporter gene at 10 uM incubated for 30 mins by ONPG based beta-galactosidase assay relative to native CSP1. The method in brief:
as §1

Data set [6] in a line: Agonist activity at ComD2 receptor in Streptococcus pneumoniae TIGR4 harboring pcomX/lacZ reporter gene incubated for 30 mins by ONPG based beta-galactosidase assay. The method in brief: (§2)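 Dose-response in wild-type lacZ reporter strains (comX promoter; D39 for ComD1, TIGR4 for ComD2) producing native CSP. Peptides tested over a range of concentrations. β-gal read-out (Miller units) normalized to native CSP. EC50 reported with 95% confidence interval.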

Data set [7] concerns Streptococcus pneumoniae D39. The experiment in a line: Antagonist activity at ComD1 receptor in Streptococcus pneumoniae D39 harboring pcomX/lacZ reporter gene assessed as inhibiton of CSP1-stimulated maximum signal at 10 uM preincubated for 30 mins followed by 50 nM CSP1 addition by ONPG based beta-galactosidase assay relative to native CSP1. The method in brief:
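Inhibition screen: peptides at 10 μM against CSP1 50 nM (D39, ComD1) or CSP2 250 nM (TIGR4, ComD2), in comX-lacZ reporter strains. β-gal Miller units normalized to CSP alone (100%) and DMSO (0%). Triplicates over three separate trials.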

Data set [8] is described as follows: Solubility of the compound in ammonium carbonate solution at pH 8. The format is physicochemical. The conditions noted are these: buffer.
Data set [9] can be described thus: Agonist activity at ComD1 receptor in Streptococcus pneumoniae D39 harboring pcomX/lacZ reporter gene incubated for 30 mins by ONPG based beta-galactosidase assay. The method in brief: as §2

Activity calls are given as the source filed them. The rule behind the calls is not given here. Non-standard residues stand in square brackets, D forms with d. Residues, ends and D or L forms follow the SMILES beside them. NMeR = CN[C@@H](CCCNC(=N)N)C(=O)O; NMeF = CN[C@@H](Cc1ccccc1)C(=O)O; NMeI = CC[C@H](C)[C@H](NC)C(=O)O; NMeD = CN[C@@H](CC(=O)O)C(=O)O; NMeL = CN[C@@H](CC(C)C)C(=O)O; NMeS = CN[C@@H](CO)C(=O)O

What is called IC50 is the midpoint of a concentration-inhibition curve. One may read the half-life as the time in which the quantity being followed falls by half. A word on the EC50: it is the concentration that produces a half-maximal response.

Turning to `CC[C@H](C)[C@H](NC(=O)[C@H](Cc1ccccc1)NC(=O)[C@H](CC(=O)O)NC(=O)[C@H](CCCNC(=N)N)NC(=O)[C@H](Cc1ccccc1)NC(=O)[C@H](Cc1ccccc1)NC(=O)[C@H](CCCCN)NC(=O)[C@H](CO)NC(=O)[C@H](CC(C)C)NC(=O)[C@H](CCCNC(=N)N)NC(=O)[C@H](CCSC)NC(=O)[C@H](C)N)C(=O)N[C@@H](CC(C)C)C(=O)N(C)[C@@H](CCC(N)=O)C(=O)N[C@@H](CCCNC(=N)N)C(=O)N[C@@H](CCCCN)C(=O)N[C@@H](CCCCN)C(=O)O`, in data set [1], the IC50 was determined as 370 nM. Also, the half-life at 0.05 ug/ml in data set [2] is 6 h. In data set [3], the Stability result is reported as “Stable”.

As to `CC[C@H](C)[C@H](NC(=O)[C@H](Cc1ccccc1)NC(=O)[C@H](CC(=O)O)NC(=O)[C@H](CCCNC(=N)N)NC(=O)[C@H](Cc1ccccc1)NC(=O)[C@H](Cc1ccccc1)NC(=O)[C@H](CCCCN)N(C)C(=O)[C@H](CO)NC(=O)[C@H](CC(C)C)NC(=O)[C@H](CCCNC(=N)N)NC(=O)[C@H](CCSC)NC(=O)[C@H](C)N)C(=O)N[C@@H](CC(C)C)C(=O)N[C@@H](CCC(N)=O)C(=O)N[C@@H](CCCNC(=N)N)C(=O)N[C@@H](CCCCN)C(=O)N[C@@H](CCCCN)C(=O)O`, in data set [1], the IC50 was 48 nM. For the same compound, the half-life at 0.05 ug/ml in data set [2] was 2 h. The Stability result in data set [3] is listed as “Unstable”.

Turning to `CC[C@H](C)[C@H](NC(=O)[C@H](Cc1ccccc1)NC(=O)[C@H](CC(=O)O)NC(=O)[C@H](CCCNC(=N)N)NC(=O)[C@H](Cc1ccccc1)NC(=O)[C@H](Cc1ccccc1)NC(=O)[C@H](CCCCN)N(C)C(=O)[C@H](CO)NC(=O)[C@H](CC(C)C)NC(=O)[C@H](CCCNC(=N)N)NC(=O)[C@H](CCSC)NC(=O)[C@H](C)N)C(=O)N[C@@H](CC(C)C)C(=O)N(C)[C@@H](CCC(N)=O)C(=O)N[C@@H](CCCNC(=N)N)C(=O)N[C@@H](CCCCN)C(=O)N[C@@H](CCCCN)C(=O)O`, the IC50 in data set [1] came out at 360 nM. Further, in data set [2], the half-life at 0.05 ug/ml was 6 h. The Stability result in data set [3] is on record as “Unstable”.

In the case of `CC[C@H](C)[C@H](NC(=O)[C@H](CCCNC(=N)N)NC(=O)[C@H](CCSC)NC(=O)[C@@H](N)CCC(=O)O)C(=O)N[C@@H](CO)C(=O)N(C)[C@@H](CCCNC(=N)N)C(=O)N[C@H](C(=O)N[C@H](C(=O)N[C@@H](CC(C)C)C(=O)N[C@@H](CC(=O)O)C(=O)N[C@@H](Cc1ccccc1)C(=O)N[C@@H](CC(C)C)C(=O)N[C@@H](Cc1ccccc1)C(=O)O)[C@@H](C)CC)[C@@H](C)CC` (H-EMRIS[NMeR]IILDFLF-OH), in data set [4], the Activity is > 75%. Further, the outcome in [5] was inactive. In addition, the EC50 in data set [6] came out at 560 nM. The inhibition result in [7] was “inactive”. For the same compound, the solubility result in data set [8] is given as “Insoluble”.

Regarding `CC[C@H](C)[C@H](NC(=O)[C@H](CCCNC(=N)N)NC(=O)[C@H](CO)N(C)C(=O)[C@@H](NC(=O)[C@H](CCCNC(=N)N)NC(=O)[C@H](CCSC)NC(=O)[C@@H](N)CCC(=O)O)[C@@H](C)CC)C(=O)N[C@H](C(=O)N[C@@H](CC(C)C)C(=O)N[C@@H](CC(=O)O)C(=O)N[C@@H](Cc1ccccc1)C(=O)N[C@@H](CC(C)C)C(=O)N[C@@H](Cc1ccccc1)C(=O)O)[C@@H](C)CC` (H-EMRI[NMeS]RIILDFLF-OH), the Activity in data set [4] was > 75%. For the same compound, the result in data set [5] was inactive. The compound also registered an EC50 in [6] of 550 nM. For the same compound, in data set [7], the inhibition entry was “inactive”. Moreover, the solubility entry in [8] is given as “Insoluble”.

Regarding `CC[C@H](C)[C@H](NC(=O)[C@H](Cc1ccccc1)NC(=O)[C@H](CC(=O)O)NC(=O)[C@H](CCCNC(=N)N)NC(=O)[C@H](Cc1ccccc1)NC(=O)[C@H](Cc1ccccc1)NC(=O)[C@H](CCCCN)NC(=O)[C@H](CO)NC(=O)[C@H](CC(C)C)NC(=O)[C@H](CCCNC(=N)N)NC(=O)[C@H](CCSC)NC(=O)[C@@H](N)CCC(=O)O)C(=O)N[C@@H](CC(C)C)C(=O)N[C@@H](CCC(N)=O)C(=O)N(C)[C@@H](CCCNC(=N)N)C(=O)O` (H-EMRLSKFFRDFILQ[NMeR]-OH), the Activity in [4] and in data set [5] was > 75% each time. Further, the figures for the EC50 in data set [9] and in [6] were 130 nM and > 1000 nM, respectively.

On to `CC[C@H](C)[C@H](NC(=O)[C@H](Cc1ccccc1)NC(=O)[C@H](CC(=O)O)NC(=O)[C@H](CCCNC(=N)N)NC(=O)[C@H](Cc1ccccc1)NC(=O)[C@H](Cc1ccccc1)NC(=O)[C@H](CCCCN)NC(=O)[C@H](CO)NC(=O)[C@H](CC(C)C)NC(=O)[C@H](CCCNC(=N)N)NC(=O)[C@H](CCSC)NC(=O)[C@@H](N)CCC(=O)O)C(=O)N(C)[C@@H](CC(C)C)C(=O)N[C@@H](CCC(N)=O)C(=O)N[C@@H](CCCNC(=N)N)C(=O)O` (H-EMRLSKFFRDFI[NMeL]QR-OH), for which the result in [4] and in [5] was inactive. In addition, the EC50 in [9] is > 1000 nM.

In the case of `CC[C@H](C)[C@H](NC(=O)[C@H](Cc1ccccc1)NC(=O)[C@H](CC(=O)O)N(C)C(=O)[C@H](CCCNC(=N)N)NC(=O)[C@H](Cc1ccccc1)NC(=O)[C@H](Cc1ccccc1)NC(=O)[C@H](CCCCN)NC(=O)[C@H](CO)NC(=O)[C@H](CC(C)C)NC(=O)[C@H](CCCNC(=N)N)NC(=O)[C@H](CCSC)NC(=O)[C@@H](N)CCC(=O)O)C(=O)N[C@@H](CC(C)C)C(=O)N[C@@H](CCC(N)=O)C(=O)N[C@@H](CCCNC(=N)N)C(=O)O` (H-EMRLSKFFR[NMeD]FILQR-OH), the Activity in data set [4] is > 75%. For the same compound, the EC50 in [9] and in data set [6] was > 1000 nM each time. Besides, the outcome in data set [5] was inactive.

On to `CC[C@H](C)[C@H](NC(=O)[C@H](Cc1ccccc1)NC(=O)[C@H](CC(=O)O)NC(=O)[C@H](CCCNC(=N)N)NC(=O)[C@H](Cc1ccccc1)N(C)C(=O)[C@H](Cc1ccccc1)NC(=O)[C@H](CCCCN)NC(=O)[C@H](CO)NC(=O)[C@H](CC(C)C)NC(=O)[C@H](CCCNC(=N)N)NC(=O)[C@H](CCSC)NC(=O)[C@@H](N)CCC(=O)O)C(=O)N[C@@H](CC(C)C)C(=O)N[C@@H](CCC(N)=O)C(=O)N[C@@H](CCCNC(=N)N)C(=O)O` (H-EMRLSKF[NMeF]RDFILQR-OH), for which, in data set [4], the result was inactive. Besides, the EC50 in data set [9] is > 1000 nM. The Activity in data set [5] was > 75%.

For `CC[C@H](C)[C@H](NC(=O)[C@H](Cc1ccccc1)NC(=O)[C@H](CC(=O)O)NC(=O)[C@H](CCCNC(=N)N)NC(=O)[C@H](Cc1ccccc1)NC(=O)[C@H](Cc1ccccc1)NC(=O)[C@H](CCCCN)NC(=O)[C@H](CO)N(C)C(=O)[C@H](CC(C)C)NC(=O)[C@H](CCCNC(=N)N)NC(=O)[C@H](CCSC)NC(=O)[C@@H](N)CCC(=O)O)C(=O)N[C@@H](CC(C)C)C(=O)N[C@@H](CCC(N)=O)C(=O)N[C@@H](CCCNC(=N)N)C(=O)O` (H-EMRL[NMeS]KFFRDFILQR-OH), the Activity in [4] and in data set [5] was > 75% each time. Also, the values for the EC50 in [9] and in data set [6] were 280 nM and > 1000 nM, respectively.

As for `CC[C@H](C)[C@H](NC(=O)[C@H](CCCNC(=N)N)NC(=O)[C@H](CO)NC(=O)[C@H]([C@@H](C)CC)N(C)C(=O)[C@H](CCCNC(=N)N)NC(=O)[C@H](CCSC)NC(=O)[C@@H](N)CCC(=O)O)C(=O)N[C@H](C(=O)N[C@@H](CC(C)C)C(=O)N[C@@H](CC(=O)O)C(=O)N[C@@H](Cc1ccccc1)C(=O)N[C@@H](CC(C)C)C(=O)N[C@@H](Cc1ccccc1)C(=O)O)[C@@H](C)CC` (H-EMR[NMeI]SRIILDFLF-OH), the Activity in data set [4] was > 75%. The outcome in data set [5] was inactive. The EC50 in data set [6] is > 1000 nM. For the same compound, in [7], the inhibition result was “inactive”. The solubility entry in data set [8] is “Insoluble”.

Take `CC[C@H](C)[C@H](NC(=O)[C@H](Cc1ccccc1)NC(=O)[C@H](CC(=O)O)NC(=O)[C@H](CCCNC(=N)N)NC(=O)[C@H](Cc1ccccc1)NC(=O)[C@H](Cc1ccccc1)NC(=O)[C@H](CCCCN)NC(=O)[C@H](CO)NC(=O)[C@H](CC(C)C)N(C)C(=O)[C@H](CCCNC(=N)N)NC(=O)[C@H](CCSC)NC(=O)[C@@H](N)CCC(=O)O)C(=O)N[C@@H](CC(C)C)C(=O)N[C@@H](CCC(N)=O)C(=O)N[C@@H](CCCNC(=N)N)C(=O)O` (H-EMR[NMeL]SKFFRDFILQR-OH): the result in data set [4] was inactive. In addition, the response in data set [9] was half-maximal at 280 nM (EC50). Further, in data set [5], the Activity is > 75%.

As for H-EMRLSKFFRDFILQR-OH, the EC50 in [9] was 8.1 nM; in data set [6] it was > 1000 nM. In addition, the half-life at 0.05 ug/ml in data set [2] was 4 h.

Source of the values: ChEMBL document CHEMBL4364271, “Unveiling the Importance of Amide Protons in CSP:ComD Interactions in Streptococcus pneumoniae” (ACS Med Chem Lett, 2019).
